Screening results: PubChem BioAssay, several laboratories
Shown are actives, neighbours in structure and some others; about 4.1% of the full set was active somewhere.
Cl transport mod – KCC2 (human) Cl- transport modulation; Q9H2X9; KCC2 cells, thallium flux FluoZin-2 fluorescence; B-score of Tl+ flux slope (higher = more flux/activation; lower = inhibition) at 10 µM; 2.2% of 190,000 active;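 active means thallium flux slope and its plate-corrected score both differing from the plate sample mean at a set confidence after two filtering rounds, in either direction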;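 further: slope of fluorescence scaled to starting intensity during 10 to 20 s after thallium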
KCNK9 block – inhibitors of human KCNK9 two-pore domain potassium channel; AID 488922; Q9NPC2; 1.2% of 310,000 active; HEK293 KCNK9, FluxOR thallium flux fluorescence; hits give low values; B-score at 10 µM;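 active means ratio B-score over 3 SD below the library mean, with starting fluorescence within 5 SD of its mean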;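 further: negative B-score means less thallium flux so channel inhibition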
hERG rescue – shields human hERG channel from block by proarrhythmic agents; Q12809; CHO-hERG, FluxOR thallium flux, dofetilide IC70 present; activation (rescue from dofetilide block), less the hit threshold, % at 10 µM; 0.51% of 310,000 active;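 active means activation above the mean of controls blocked by dofetilide plus 5 SD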;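 further: thallium influx through hERG after potassium depolarization seen as dye fluorescence rise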
KCNQ1 act – potentiates or activates the human KCNQ1 potassium channel; P51787; CHO-K1 KCNQ1, thallium flux FluxOR fluorescence; hits give high values; B-score at 10 µM; 0.35% of 310,000 active; AID 2648;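 active means fluorescence ratio B-score, a plate-corrected score, at least three library SD, with initial intensity B-score within 5 SD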
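Assay system: CHO-K1 cells stably expressing KCNQ1; Medium: assay buffer with matched DMSO; Also added: K+/Tl+ depolarizing stimulus; Dosing: single dose; Timing: dye 90 min, compound 20 min, room temperature; Measured by: kinetic FluxOR thallium fluorescence, 10-s 1-Hz baseline, 110-s post-stimulus read; Read-out: peak-minus-minimum fluorescence over initial fluorescence, negative-control normalized, B-scored.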
KCNK3 block – human KCNK3 channel inhibition, primary screen. B-score at 10 µM. 0.84% of 340,000 active. CHO-KCNK3 thallium flux, FluxOR fluorescence; hits give low values. O14649;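 active means B-score under library mean minus 4 SD, starting fluorescence ratio at most library mean plus 5 SD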;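 further: more negative B-score means stronger inhibition of thallium flux through KCNK3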
KCNQ1 block – human KCNQ1 channel inhibition | P51787 | 1.3% of 310,000 active | AID 2642 | B-score at 10 µM | CHO-K1 KCNQ1, FluxOR thallium flux fluorescence; hits give high values;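 active means compounds whose thallium flux B-score, printed positive for inhibition, exceeds three library SD while starting fluorescence stays within three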;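 further: channel opened by potassium depolarization with thallium stimulus after 20 min compound exposure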
An asterisk follows results filed as active; i = inactive; · = not tested or not shown.

SMILES	Cl transport mod	KCNK9 block	hERG rescue	KCNQ1 act	KCNK3 block	KCNQ1 block
Cc1ccc(NC(=O)c2ccc3c(c2)OCO3)cc1Cl	·	i	13*	i	i	i
O=C(NCC1CCCO1)c1cc2c([nH]c3ccccc32)c(-c2cccc(Br)c2)n1 (centres undefined)	·	i	-40	i	i	11*
O=C(C=Cc1cccc(O)c1)c1ccccc1O	·	·	·	·	-9.9*	·
FC(F)(F)c1cccc(NC(=S)Nc2ccc(Cl)c(Cl)c2)c1	0.27	i	-26	i	i	7*
CCc1ccc(-c2nc(CSCC(=O)N3CCN(c4ccccn4)CC3)c(C)o2)cc1	·	i	-33	i	i	i
NC(=O)c1ncn([C@@H]2O[C@H](CNCc3cc(Cl)ccc3OCc3ccc(Cl)cc3)[C@@H](O)[C@H]2O)n1	·	·	·	·	i	·
Fc1cccc2sc(Nc3nnc(-c4ccco4)o3)nc12	33*	i	13*	21*	i	i
CCCCn1c(NC(=O)CC)c(C#N)c2nc3ccccc3nc21	0.46	i	-10	i	i	i
CCn1c(O)c(N=N)c2ccccc21	0.29	i	-7	i	i	i
Fc1ccc(-c2csc3ncnc(N4CCc5ccccc5C4)c23)cc1	0.18	-7.1*	-13	i	i	6*
COc1ccc(C(C(=O)Nc2ccc(C(C)C)cc2)N(Cc2ccco2)C(=O)CC2NC(=O)NC2=O)cc1 (centres undefined)	0.24	i	-3	i	i	6*
O=[N+]([O-])c1cc([N+](=O)[O-])c2cccnc2c1Oc1ccccc1O	-1.8	i	-40	i	i	8*
Cc1ccc2cccc(OCC(=O)N3CCc4ccccc43)c2n1	-1.2	i	50*	i	i	i
CCCCn1nc2cc(C(=O)NCc3ccc(C(F)(F)F)cc3C(F)(F)F)ccc2c1OCC	0.66	i	-8	i	i	6*
CCc1ccc(NC(=S)NNC(=O)c2ccccc2OC(F)F)cc1	18*	i	2	i	·	i
COc1ccc(/C=N/NC(=O)c2ccc(O)cc2)cc1CN1CCCc2ccccc21	1.1	-7.9*	-10	i	i	i
Cc1onc(-c2ccccc2)c1-c1csc(N/N=C/c2ccccc2Cl)n1	-0.63	i	-7	i	i	9*
Cc1ccc(NC(=O)c2c(C(F)(F)F)nn(C)c2SCc2cccc(C(F)(F)F)c2)cc1C	0.19	i	-11	i	i	i
O=C1C2CCC(C2)C1CN1CCOCC1 (centres undefined)	·	·	·	·	i	·
COc1ccc(C(=O)c2c3ccc(OC)cc3[n+]([O-])n2Cc2ccc(C(N)=O)cc2)cc1	·	·	·	·	i	·
Cc1ccc(N(CC(=O)NCCSCc2ccco2)S(=O)(=O)c2ccc(F)cc2)cc1	-1.8	i	-21	i	i	i
CC(C)C(=O)Nc1ncc(Cc2ccccc2Cl)s1	0.078	i	1	i	i	i
COc1cc(C(=O)NNC(=O)CNC(=O)C2CCCCC2)ccc1OC(C)C	·	·	·	·	i	·
CCN(CC)S(=O)(=O)c1ccc(C(=O)N2CCN(CCN3C(=O)c4cccc5cccc(c45)C3=O)CC2)cc1	0.37	i	0	i	·	i
CC1Cc2ccccc2N1S(=O)(=O)c1cccc(C(=O)NCc2ccncc2)c1 (centres undefined)	·	·	·	·	-9.5*	·
O=C(NC1CCCC1)c1ccc(Br)o1	·	i	4.6*	i	i	i
COc1ccc(Cl)cc1NC(=O)CN(C)C1CCCCC1	-0.26	i	-9	i	i	i
O=C(N/N=C/c1cn(-c2ccccc2)nc1-c1ccc(F)cc1)c1ccc(Br)o1	2.9	i	-12	i	-8.7*	i
